The source made the active and inactive calls. The calls are words filed in the database; no cut-off is given here.
Columns and labels:
[1] = system: Mus musculus; assay: Evaluated for ear-scratch response (hallucinogen like activity) in mice at a dose of 1.00 mg/Kg; format: functional
In short: (§1)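 Male albino Swiss-Webster derived mice, 25–40 g, group housed at 22–24 °C, 12–12 h light-dark cycle. HCl salt given ip in saline (0.1 mL/10 g body weight). Mice observed in groups of three, continuously for 30 min; total hindleg scratches of the back of the ear counted, with the hindleg then returned to the floor. Saline control included.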

[2] = system: Mus musculus; assay: Evaluated for ear-scratch response (hallucinogen like activity) in mice at a dose of 2.00 mg/Kg; format: functional; in short: as §1
[3] = system: Mus musculus; assay: Evaluated for ear-scratch response (hallucinogen like activity) in mice at a dose of 4.00 mg/Kg; format: functional; in short: as §1
[4] = system: Mus musculus; assay: Evaluated for ear-scratch response (hallucinogen like activity) in mice at a dose of 10.00 mg/Kg; format: functional; in short: as §1
[5] = system: Mus musculus; assay: Evaluated for ear-scratch response (hallucinogen like activity) in mice at a dose of 20.00 mg/Kg; format: functional; in short: as §1
[6] = system: Mus musculus; assay: Evaluated for ear-scratch response (hallucinogen like activity) in mice at a dose of 5.00 mg/Kg; format: functional; in short: as §1
[7] = system: Mus musculus; assay: Evaluated for ear-scratch response (hallucinogen like activity) in mice at a dose of 1.25 mg/Kg; format: functional; in short: as §1
[8] = system: Mus musculus; assay: Evaluated for ear-scratch response (hallucinogen like activity) in mice at a dose of 10.0 mg/Kg; format: functional; in short: as §1
[9] = system: Mus musculus; assay: Evaluated for ear-scratch response (hallucinogen like activity) in mice at a dose of 2.5 mg/Kg; format: functional; in short: as §1
[10] = system: Mus musculus; assay: Evaluated for ear-scratch response (hallucinogen like activity) in mice at a dose of 20.0 mg/Kg; format: functional; in short: as §1
[11] = species on record: Mus musculus; assay: Compound was evaluated for hallucinogenic activity in mice; Inactive; format: functional, organism-based; in short: as §1

Compound: COc1cc(C[C@@H](C)N)c(OC)cc1C
- No. of scratches [1]: 52.4
- No. of scratches [2]: 109.2
- No. of scratches [3]: 79

Compound: COc1cc(C2CC2N)c(OC)cc1C (configuration not stated)
- No. of scratches [4]: 56.2
- No. of scratches [5]: 64.2
- No. of scratches [6]: 39.5

Compound: COc1cc([C@@H]2[C@@H](C)[C@H]2N)c(OC)cc1C (stereo in doubt; 4a)
- No. of scratches [7]: 11.5
- No. of scratches [8]: 12.8
- No. of scratches [9]: 10.8
- No. of scratches [6]: 17.3
- No. of scratches [10]: 2.5

Compound: CC[C@@H](N)Cc1cc(OC)c(C)cc1OC
- Halucinogenic activity [11]: inactive

From ChEMBL document CHEMBL1122052, “Isomeric cyclopropyl ring-methylated homologues of trans-2-(2,5-dimethoxy-4-methylphenyl)cyclopropylamine, an hallucinogen analogue” (1982)
